Reference: ChEMBL document CHEMBL1240400, “Comparative in vitro activities of nemonoxacin (TG-873870), a novel nonfluorinated quinolone, and other quinolones against clinical isolates” (2010)
In brackets after ≈: the same amount, converted by molar mass.

How the values were obtained:
Type in all cases: functional
Staphylococcus = experiment: Antibacterial activity against methicillin resistant coagulase negative Staphylococcus by broth dilution method
[1] = test system: Staphylococcus epidermidis; experiment: Antibacterial activity against methicillin resistant coagulase negative Staphylococcus epidermidis by broth dilution method
Escherichia coli [2] = experiment: Antibacterial activity against ciprofloxacin resistant Escherichia coli by broth dilution method
In short: (§1)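 Clinical isolates tested by CLSI broth microdilution in panels holding serial twofold drug dilutions in cation-adjusted Mueller-Hinton broth. Final inoculum 5 × 10^5 CFU/ml was made from a 0.5 McFarland suspension. Plates were incubated overnight at 35°C in ambient air, and the MIC was read as the lowest concentration inhibiting growth. Quality control strains were included in each run.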

Escherichia coli [3] = experiment: Antibacterial activity against ciprofloxacin susceptible Escherichia coli by broth dilution method
In short: (§2)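 Broth microdilution per CLSI in panels spanning a dilution range of each agent. Cation-adjusted Mueller-Hinton broth, final inoculum 5 × 10^5 CFU/ml from a 0.5 McFarland suspension. Incubated overnight at 35°C in ambient air, with quality control strains in each run. MIC reported; values at or below the lowest concentration tested are given as that concentration.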

Klebsiella pneumoniae = experiment: Antibacterial activity against Klebsiella pneumoniae by broth dilution method; in short: as §2
Proteus mirabilis = experiment: Antibacterial activity against Proteus mirabilis by broth dilution method
Citrobacter freundii = experiment: Antibacterial activity against Citrobacter freundii by broth dilution method; in short: as §2
Streptococcus pneumoniae = experiment: Antibacterial activity against Levofloxacin resistant Streptococcus pneumoniae by broth dilution method
In short: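 Streptococcus pneumoniae clinical isolates tested by CLSI broth microdilution. A 0.5 McFarland suspension was diluted into Mueller-Hinton broth with 3% lysed horse blood, then tested against serial drug dilutions. Plates were incubated overnight at 35°C in ambient air, and the MIC was read as the lowest inhibitory concentration. Quality control strains were included in each run.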

Streptococcus pyogenes = experiment: Antibacterial activity against Streptococcus pyogenes by broth dilution method
In short: (§3)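 Streptococci were tested by CLSI broth microdilution in Mueller-Hinton broth with 3% lysed horse blood, seeded from a 0.5 McFarland suspension. Incubated overnight at 35°C in ambient air, with quality control strains in each run. MIC taken over a per-agent dilution range.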

Streptococcus viridans = experiment: Antibacterial activity against Streptococcus viridans by broth dilution method; in short: as §3
Acinetobacter baumannii = experiment: Antibacterial activity against Acinetobacter baumannii by broth dilution method; in short: as §2
Pseudomonas aeruginosa = experiment: Antibacterial activity against Pseudomonas aeruginosa by broth dilution method
Haemophilus influenzae = experiment: Antibacterial activity against Haemophilus influenzae by broth dilution method
In short: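 Broth microdilution per CLSI using Haemophilus Test Medium broth, seeded from a 0.5 McFarland suspension. Incubated overnight at 35°C in ambient air, with quality control strains in each run. MIC read against a tested dilution range; values at the low limit are given as the lowest concentration.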

Neisseria gonorrhoeae [4] = experiment: Antibacterial activity against ciprofloxacin resistant Neisseria gonorrhoeae isolates by broth dilution method
In short: (§4)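 Neisseria gonorrhoeae clinical isolates tested by CLSI broth microdilution in Mueller-Hinton broth with 3% lysed horse blood, inoculated from a 0.5 McFarland suspension. Plates were incubated overnight at 35°C in 5% CO2, and the MIC was read as the lowest inhibitory concentration. Quality control strains were included in each run.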

Neisseria gonorrhoeae [5] = experiment: Antibacterial activity against levofloxacin resistant Neisseria gonorrhoeae isolates by broth dilution method; in short: as §4
Neisseria gonorrhoeae [6] = experiment: Antibacterial activity against moxifloxacin resistant Neisseria gonorrhoeae isolates by broth dilution method; in short: as §4
Staphylococcus aureus = experiment: Antibacterial activity against ciprofloxacin and methicillin resistant Staphylococcus aureus by broth dilution method; in short: as §1
Enterococcus faecalis [7] = experiment: Antibacterial activity against Enterococcus faecalis by broth dilution method
Enterococcus faecalis [8] = experiment: Antibacterial activity against vancomycin resistant Enterococcus faecalis by broth dilution method
Enterococcus faecium [9] = experiment: Antibacterial activity against Enterococcus faecium by broth dilution method; in short: as §1
Enterococcus faecium [10] = experiment: Antibacterial activity against vancomycin resistant Enterococcus faecium by broth dilution method; in short: as §1

Row | Structure (SMILES) | MIC50 [1] [µg/mL] | MIC90 [1] [µg/mL] | MIC50 (Escherichia coli [2]) [µg/mL] | MIC90 (Escherichia coli [2]) [µg/mL] | MIC50 (Escherichia coli [3]) [µg/mL] | MIC90 (Escherichia coli [3]) [µg/mL] | MIC50 (Klebsiella pneumoniae) [µg/mL] | MIC90 (Klebsiella pneumoniae) [µg/mL] | MIC50 (Proteus mirabilis) [µg/mL] | MIC90 (Proteus mirabilis) [µg/mL] | MIC50 (Citrobacter freundii) [µg/mL] | MIC90 (Citrobacter freundii) [µg/mL] | MIC50 (Streptococcus pneumoniae) [µg/mL] | MIC90 (Streptococcus pneumoniae) [µg/mL] | MIC50 (Streptococcus viridans) [µg/mL] | MIC90 (Streptococcus viridans) [µg/mL] | MIC50 (Acinetobacter baumannii) [µg/mL] | MIC90 (Acinetobacter baumannii) [µg/mL] | MIC50 (Pseudomonas aeruginosa) [µg/mL] | MIC90 (Pseudomonas aeruginosa) [µg/mL] | further results
1 | O=C(O)c1cn(C2CC2)c2cc(N3CCNCC3)c(F)cc2c1=O [CIPROFLOXACIN] | 0.5 (≈ 1.51 µM) | > 16 | > 16 | > 16 | 0.25 (≈ 0.754 µM) | 1 (≈ 3.02 µM) | 4 (≈ 12.1 µM) | > 16 | 2 (≈ 6.04 µM) | > 16 | ≤ 0.06 | 2 (≈ 6.04 µM) | > 16 | > 16 | 1 (≈ 3.02 µM) | 4 (≈ 12.1 µM) | 4 (≈ 12.1 µM) | > 16 | 4 (≈ 12.1 µM) | > 16 | MIC50 (Staphylococcus): 0.5 µg/mL (≈ 1.51 µM); MIC90 (Staphylococcus): > 16 µg/mL; MIC50 (Streptococcus pyogenes): 1 µg/mL (≈ 3.02 µM); MIC90 (Streptococcus pyogenes): 4 µg/mL (≈ 12.1 µM); MIC50 (Haemophilus influenzae): 0.25 µg/mL (≈ 0.754 µM); MIC90 (Haemophilus influenzae): 16 µg/mL (≈ 48.3 µM); MIC (Neisseria gonorrhoeae [4]): 2 µg/mL (≈ 6.04 µM); MIC (Neisseria gonorrhoeae [5]): 1 µg/mL (≈ 3.02 µM); MIC (Neisseria gonorrhoeae [6]): 0.5 µg/mL (≈ 1.51 µM)
2 | COc1c(N2C[C@@H]3CCCN[C@@H]3C2)c(F)cc2c(=O)c(C(=O)O)cn(C3CC3)c12 [MOXIFLOXACIN] | 0.12 (≈ 0.299 µM) | 2 (≈ 4.98 µM) | > 8 | > 8 | 0.5 (≈ 1.25 µM) | 1 (≈ 2.49 µM) | 4 (≈ 9.96 µM) | > 8 | 8 (≈ 19.9 µM) | > 8 | 0.5 (≈ 1.25 µM) | 8 (≈ 19.9 µM) | 2 (≈ 4.98 µM) | 8 (≈ 19.9 µM) | 0.12 (≈ 0.299 µM) | 0.25 (≈ 0.623 µM) | 1 (≈ 2.49 µM) | > 8 | > 8 | > 8 | MIC50 (Staphylococcus aureus): 4 µg/mL (≈ 9.96 µM); MIC90 (Staphylococcus aureus): 4 µg/mL (≈ 9.96 µM); MIC50 (Enterococcus faecalis [7]): 0.5 µg/mL (≈ 1.25 µM); MIC90 (Enterococcus faecalis [7]): > 8 µg/mL; MIC50 (Enterococcus faecalis [8]): 0.5 µg/mL (≈ 1.25 µM); MIC50 (Enterococcus faecium [9]): > 8 µg/mL; MIC90 (Enterococcus faecium [9]): > 8 µg/mL; MIC (Enterococcus faecium [10]): 1 µg/mL (≈ 2.49 µM); MIC (Streptococcus pneumoniae): 2 µg/mL (≈ 4.98 µM); MIC50 (Haemophilus influenzae): 0.25 µg/mL (≈ 0.623 µM); MIC90 (Haemophilus influenzae): > 8 µg/mL; MIC (Neisseria gonorrhoeae [4]): 2 µg/mL (≈ 4.98 µM); MIC (Neisseria gonorrhoeae [5]): 1 µg/mL (≈ 2.49 µM); MIC (Neisseria gonorrhoeae [6]): 0.5 µg/mL (≈ 1.25 µM)
